Measured values: ChEMBL document CHEMBL4842350, “Discovery of a Novel Bromodomain and Extra Terminal Domain (BET) Protein Inhibitor, I-BET282E, Suitable for Clinical Progression” (J Med Chem, 2021)

Experiments:
[1] = Unbound fraction in Wistar Han rat blood at 100 to 1000 ng/ml by LC-MS/MS-based rapid equilibrium dialysis method; type: ADME, tissue-based; conditions: dose 100-1000 ng/ml
In short: (§1)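 Whole blood (male Balb/C mouse, male Wistar Han rat, male Beagle dog; human from one unmedicated donor) spiked to nominal 100 and 1000 ng/mL; 10 min at 37 °C, then rapid equilibrium dialysis against PBS 4 h at 37 °C, 100 rpm. Matrix-matched acetonitrile extraction, LC-MS/MS; mean of n = 6.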

[2] = Oral bioavailability in Beagle dog at 3 mg/kg measured upto 24 hrs by HPLC-MS/MS analysis; conditions: in vivo
[3] = rat, hepatocytes, 2 h, 0.5 µM
[4] = biological target: Bromodomain-containing protein 4 (Homo sapiens, UniProt O60885, Y390A); experiment: Displacement of Alexa Fluor 647 labelled ligand from recombinant human N-terminal 6His-tagged BRD4-BD1 Y390A mutant (1 to 477 residue) expressed in Escherichia coli incubated for 30 mins by TR-FRET assay
[5] = Cmax in Wistar Han rat at 1 mg/kg, po measured upto 24 hrs by HPLC-MS/MS analysis; type: ADME, organism-based; parameters: route oral, dose 1 mg/kg, time <=24; conditions: in vivo
In short: (§2)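 Oral suspension in 1% (w/v) hydroxypropylmethyl cellulose in water; male rats (n = 3) and male dogs (n = 4). AUC taken from 0 h to last quantifiable time point; Cmax is maximum observed plasma concentration; Tmax reported as median. Mean ± SD.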

[6] = Total blood clearance in CD1 mouse at 1 mg/kg/hr, iv measured upto 24 hrs by LC-MS/MS analysis relative to hepatic blood flow; type: ADME, organism-based; conditions: in vivo
In short: (§3)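 Surgically cannulated male CD1 mice (n = 3), 1 h iv infusion via jugular vein at 1 mg/kg/h (0.2 mg/mL in 2% DMSO/98% 10% Kleptose HPB in saline, 5 mL/kg/h). Tail-vein blood to 24 h plus terminal cardiac sample at 26 h; LC-MS/MS, LLQ 5 ng/mL. Mean ± SD.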

[7] = AUC(0 to t) in Wistar Han rat at 1 mg/kg, po measured upto 24 hrs by HPLC-MS/MS analysis; type: ADME, organism-based; parameters: route oral, dose 1 mg/kg, time <=24; conditions: in vivo; in short: as §2
[8] = Total blood clearance in Beagle dog at 1 mg/kg/hr, iv measured upto 28 hrs by LC-MS/MS analysis relative to hepatic blood flow; type: ADME, organism-based, Canis lupus familiaris; conditions: in vivo
[9] = Volume of distribution at steady state in CD1 mouse at 1 mg/kg/hr, iv measured upto 24 hrs by LC-MS/MS analysis; type: ADME, organism-based; conditions: in vivo, read-out: Vdss; in short: as §3
Cytochrome P450 2C19 = Cytochrome P450 2C19 (Homo sapiens, UniProt P33261); experiment: Inhibition of recombinant human CYP2C19 expressed in Escherichia coli using BMC as probe substrate incubated for 15 to 60 mins by fluorometric assay; type: ADME
In short: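 Recombinant human CYPs coexpressed with NADPH reductase in E. coli bactosomes (0.1 mg protein/mL); profluorescent substrates ER (1A2), BMC (2C19), MMC (2D6), VividGreen or VividRed (3A4).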

[10] = Half life in Wistar Han rat at 1 mg/kg/hr, iv measured upto 26 hrs by LC-MS/MS analysis; type: ADME, organism-based; conditions: in vivo
Cytochrome P450 3A4 = Cytochrome P450 3A4 (Homo sapiens, UniProt P08684); experiment: Inhibition of recombinant human CYP3A4 expressed in Escherichia coli using VG as probe substrate incubated for 15 to 60 mins by fluorometric assay; type: ADME
[11] = Unbound fraction in Balb/C mouse blood at 100 to 1000 ng/ml by LC-MS/MS-based rapid equilibrium dialysis method; type: ADME, tissue-based; conditions: dose 100-1000 ng/ml; in short: as §1
[12] = biological target: CREB-binding protein (Homo sapiens) (UniProt Q92793); experiment: Binding affinity to CBP (unknown origin) by ITC assay
[13] = human, hepatocytes, 2 h, 0.5 µM

Chain of Cytochrome P450 2C19 (P33261 whole entry): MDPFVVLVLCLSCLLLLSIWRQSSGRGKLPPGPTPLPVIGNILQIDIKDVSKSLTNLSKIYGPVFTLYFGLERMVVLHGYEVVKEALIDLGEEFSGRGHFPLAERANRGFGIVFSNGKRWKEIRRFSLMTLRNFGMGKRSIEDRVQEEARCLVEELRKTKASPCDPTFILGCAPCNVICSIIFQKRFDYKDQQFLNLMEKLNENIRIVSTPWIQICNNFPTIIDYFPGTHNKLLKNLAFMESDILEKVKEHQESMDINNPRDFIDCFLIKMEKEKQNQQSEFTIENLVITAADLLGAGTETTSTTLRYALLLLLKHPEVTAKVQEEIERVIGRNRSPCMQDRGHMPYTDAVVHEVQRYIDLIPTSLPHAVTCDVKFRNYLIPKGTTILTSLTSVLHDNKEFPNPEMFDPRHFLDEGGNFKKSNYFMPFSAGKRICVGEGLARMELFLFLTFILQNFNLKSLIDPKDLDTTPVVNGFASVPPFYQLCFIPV
Chain of Cytochrome P450 3A4 (P08684 whole entry): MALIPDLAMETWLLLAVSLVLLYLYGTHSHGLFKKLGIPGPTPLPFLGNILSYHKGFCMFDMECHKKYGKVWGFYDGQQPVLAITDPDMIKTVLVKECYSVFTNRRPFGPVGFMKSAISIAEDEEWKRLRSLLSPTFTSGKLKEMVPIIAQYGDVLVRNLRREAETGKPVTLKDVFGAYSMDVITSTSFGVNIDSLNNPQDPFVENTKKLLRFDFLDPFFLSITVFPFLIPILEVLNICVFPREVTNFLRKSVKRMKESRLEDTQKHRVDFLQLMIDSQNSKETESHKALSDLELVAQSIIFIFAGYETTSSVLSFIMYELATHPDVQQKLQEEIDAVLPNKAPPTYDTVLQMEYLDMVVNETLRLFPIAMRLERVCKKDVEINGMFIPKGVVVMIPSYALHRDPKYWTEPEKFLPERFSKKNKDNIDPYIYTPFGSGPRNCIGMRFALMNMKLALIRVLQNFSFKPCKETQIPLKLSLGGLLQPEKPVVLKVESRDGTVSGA
Chain of CREB-binding protein (Homo sapiens) (Q92793 2-2442 limits assumed): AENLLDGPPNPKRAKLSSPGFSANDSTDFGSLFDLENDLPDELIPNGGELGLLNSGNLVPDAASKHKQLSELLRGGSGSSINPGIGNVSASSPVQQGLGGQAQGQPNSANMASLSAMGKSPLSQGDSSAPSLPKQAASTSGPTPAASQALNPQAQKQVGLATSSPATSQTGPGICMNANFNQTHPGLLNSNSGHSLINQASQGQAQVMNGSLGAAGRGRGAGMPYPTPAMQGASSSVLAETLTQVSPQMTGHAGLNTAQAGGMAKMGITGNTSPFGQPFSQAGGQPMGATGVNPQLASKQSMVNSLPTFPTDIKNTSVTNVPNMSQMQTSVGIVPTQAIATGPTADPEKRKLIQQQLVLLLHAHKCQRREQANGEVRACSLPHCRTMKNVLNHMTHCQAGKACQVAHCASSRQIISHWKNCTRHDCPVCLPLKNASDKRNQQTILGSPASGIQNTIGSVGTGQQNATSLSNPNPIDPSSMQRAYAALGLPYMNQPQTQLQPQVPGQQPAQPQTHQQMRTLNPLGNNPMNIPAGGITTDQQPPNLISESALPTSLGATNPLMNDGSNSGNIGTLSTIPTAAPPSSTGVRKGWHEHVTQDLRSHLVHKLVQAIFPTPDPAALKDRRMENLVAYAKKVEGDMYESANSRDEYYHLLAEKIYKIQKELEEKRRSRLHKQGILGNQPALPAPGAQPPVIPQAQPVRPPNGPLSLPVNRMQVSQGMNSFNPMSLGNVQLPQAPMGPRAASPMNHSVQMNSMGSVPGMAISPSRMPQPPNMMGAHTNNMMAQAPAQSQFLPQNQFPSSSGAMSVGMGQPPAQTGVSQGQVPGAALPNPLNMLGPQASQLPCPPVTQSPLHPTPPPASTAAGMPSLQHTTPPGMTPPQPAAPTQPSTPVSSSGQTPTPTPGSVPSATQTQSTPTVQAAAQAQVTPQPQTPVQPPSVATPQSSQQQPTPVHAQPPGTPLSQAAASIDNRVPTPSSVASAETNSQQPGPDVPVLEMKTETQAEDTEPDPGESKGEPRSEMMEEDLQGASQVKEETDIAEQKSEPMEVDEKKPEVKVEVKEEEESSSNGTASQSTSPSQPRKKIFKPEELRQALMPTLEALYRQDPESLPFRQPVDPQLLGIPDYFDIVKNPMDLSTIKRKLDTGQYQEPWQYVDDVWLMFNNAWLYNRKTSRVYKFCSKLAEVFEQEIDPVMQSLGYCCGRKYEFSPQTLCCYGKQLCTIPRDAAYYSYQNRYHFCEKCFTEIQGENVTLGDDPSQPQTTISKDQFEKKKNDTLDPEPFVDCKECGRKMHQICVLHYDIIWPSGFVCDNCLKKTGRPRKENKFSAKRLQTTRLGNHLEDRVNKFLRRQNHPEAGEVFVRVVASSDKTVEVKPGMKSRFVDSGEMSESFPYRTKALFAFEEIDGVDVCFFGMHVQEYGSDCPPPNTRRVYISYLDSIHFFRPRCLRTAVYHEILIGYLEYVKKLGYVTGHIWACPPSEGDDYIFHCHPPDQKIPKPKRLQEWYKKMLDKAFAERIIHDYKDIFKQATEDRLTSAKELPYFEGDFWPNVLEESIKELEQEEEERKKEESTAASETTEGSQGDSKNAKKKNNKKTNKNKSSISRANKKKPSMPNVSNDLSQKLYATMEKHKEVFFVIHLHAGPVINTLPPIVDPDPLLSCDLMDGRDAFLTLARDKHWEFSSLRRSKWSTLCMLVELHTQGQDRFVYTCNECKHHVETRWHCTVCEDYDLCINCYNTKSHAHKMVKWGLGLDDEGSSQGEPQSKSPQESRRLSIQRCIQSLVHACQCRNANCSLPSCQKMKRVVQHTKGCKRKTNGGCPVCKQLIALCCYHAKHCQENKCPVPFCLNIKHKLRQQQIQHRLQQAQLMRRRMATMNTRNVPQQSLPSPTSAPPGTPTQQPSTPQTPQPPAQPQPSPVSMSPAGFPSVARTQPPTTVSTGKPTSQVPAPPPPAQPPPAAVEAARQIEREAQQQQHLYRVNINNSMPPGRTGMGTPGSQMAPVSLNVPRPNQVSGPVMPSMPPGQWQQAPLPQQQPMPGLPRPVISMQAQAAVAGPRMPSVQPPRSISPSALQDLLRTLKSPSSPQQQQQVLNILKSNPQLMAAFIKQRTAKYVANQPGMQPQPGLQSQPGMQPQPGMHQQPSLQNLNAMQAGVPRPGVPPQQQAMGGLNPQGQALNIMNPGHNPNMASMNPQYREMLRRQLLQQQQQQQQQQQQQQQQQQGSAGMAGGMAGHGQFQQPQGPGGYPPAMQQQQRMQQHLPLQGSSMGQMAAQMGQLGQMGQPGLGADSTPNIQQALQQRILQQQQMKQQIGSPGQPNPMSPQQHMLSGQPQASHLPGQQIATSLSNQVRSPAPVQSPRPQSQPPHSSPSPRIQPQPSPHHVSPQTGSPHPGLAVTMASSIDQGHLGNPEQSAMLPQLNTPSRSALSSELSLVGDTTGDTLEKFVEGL

fraction unbound [1]: 0.16
F [2]: 31%
CLint [3]: < 0.86 mL/min/g liver
IC50 [4]: 0.0398 µM
Cmax [5]: 125 ng/mL
CLH [6]: 19%
AUC(0-t) at 24 h [7]: 467 ng·h/mL
CLH [8]: 68%
Vd [9]: 1.9 L/kg
IC50 (Cytochrome P450 2C19): > 50 µM
half-life [10]: 1.4 h
IC50 (Cytochrome P450 3A4): 25.1 µM
fraction unbound [11]: 0.1
Activity [12]: 1730 nM
CLint [13]: < 0.86 mL/min/g liver
SMILES: COC[C@@H](C)n1c(C2CCOCC2)nc2cnc3cc(-c4c(C)noc4C)c(OC)cc3c21
